# Data: ChEMBL document CHEMBL4350976, “Sequence modification of heptapeptide selected by phage display as homing device for HT-29 colon cancer cells to improve the anti-tumour activity of drug delivery systems” (Eur J Med Chem, 2019)
# Where a SMILES comes first, the peptide text is derived from it. The star is where a group is joined. X1 = COc1cccc2c1C(=O)c1c(O)c3c(c(O)c1C2=O)C[C@@](O)(/C(C)=N/OCC(=O)*)C[C@@H]3O[C@H]1C[C@H](N)[C@H](O)[C@H](C)O1
# Key:
# [1] = Drug metabolism in rat liver lysosomes homogenate assessed as increase in Dau = Aoa-Leu-OH metabolite formation at 0.05 ug/ul after 1 hr by LC-MS analysis; assay type: ADME, subcellular, Lysosome; conditions: tissue homogenate
# Method in brief: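 Conjugates and rat liver lysosomal homogenate were each used at 0.05 µg/µL. Samples were taken at 0, 1, 3, 6 and 24 h. Metabolites were identified by LC-MS on a C18 column with a formic acid/acetonitrile gradient.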
# U-87 MG [2] = test: Cytostatic activity against human U87 cells preincubated for 24 hrs under serum free condition followed by compound washout and further incubation for 48 hrs in presence of serum by MTT assay; assay type: functional, cell-based, U-87MG ATCC
# Method in brief: (§1)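 Cells were grown at 37 °C in 5% CO2 in medium with 10% heat-inactivated FBS (20% for OVCAR-3) plus penicillin/streptomycin. The medium was RPMI-1640 for most lines, DMEM for U-87 MG and MRC-5, and IMDM for PE/CA-PJ lines. Seeding was 3×10^3–10×10^3 cells per well. Cells had 24 h compound exposure, a wash, and 48 h further culture. Read-out was MTT, normalized to untreated cells and fitted by nonlinear regression for IC50.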
# MCF7 [3] = test: Cytostatic activity against human MCF7 cells preincubated for 24 hrs under serum free condition followed by compound washout and further incubation for 48 hrs in presence of serum by MTT assay; assay type: functional, cell-based; method in brief: as §1
# WiDr = test: Cytostatic activity against human WiDr cells preincubated for 24 hrs under serum free condition followed by compound washout and further incubation for 48 hrs in presence of serum by MTT assay; assay type: functional, cell-based; method in brief: as §1
# A549 [4] = test: Cytostatic activity against human A549 cells preincubated for 24 hrs under serum free condition followed by compound washout and further incubation for 48 hrs in presence of serum by MTT assay; assay type: functional, cell-based; method in brief: as §1
# NCI-H1650 = test: Cytostatic activity against human NCI-H1650 cells preincubated for 24 hrs under serum free condition followed by compound washout and further incubation for 48 hrs in presence of serum by MTT assay; assay type: functional, cell-based; method in brief: as §1
# NCI-H1975 [5] = test: Cytostatic activity against human NCI-H1975 cells preincubated for 24 hrs under serum free condition followed by compound washout and further incubation for 48 hrs in presence of serum by MTT assay; assay type: functional, cell-based; method in brief: as §1
# B16 [6] = test: Cytostatic activity against mouse B16 cells preincubated for 24 hrs under serum free condition followed by compound washout and further incubation for 48 hrs in presence of serum by MTT assay; assay type: functional, cell-based; method in brief: as §1
# OVCAR-3 = test: Cytostatic activity against human OVCAR3 cells preincubated for 24 hrs under serum free condition followed by compound washout and further incubation for 48 hrs in presence of serum by MTT assay; assay type: functional, cell-based; method in brief: as §1
# PANC-1 = test: Cytostatic activity against human PANC1 cells preincubated for 24 hrs under serum free condition followed by compound washout and further incubation for 48 hrs in presence of serum by MTT assay; assay type: functional, cell-based; method in brief: as §1
# DU-145 [7] = test: Cytostatic activity against human DU145 cells preincubated for 24 hrs under serum free condition followed by compound washout and further incubation for 48 hrs in presence of serum by MTT assay; assay type: functional, cell-based; method in brief: as §1
# PC-3 [8] = test: Cytostatic activity against human PC3 cells preincubated for 24 hrs under serum free condition followed by compound washout and further incubation for 48 hrs in presence of serum by MTT assay; assay type: functional, cell-based; method in brief: as §1
# MRC5 = test: Cytostatic activity against human MRC5 cells preincubated for 24 hrs under serum free condition followed by compound washout and further incubation for 48 hrs in presence of serum by MTT assay; assay type: ADME, cell-based; method in brief: as §1
# [9] = Drug uptake in mitochondria of human HT-29 cells assessed as increase in fluorescence at 50 uM after 30 mins by MitoTracker deep red staining based confocal microscopic analysis; assay type: ADME; conditions: ht-29, 0.5 h
# Method in brief: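 HT-29 cells were exposed to 50 µM conjugate for 30 min before imaging. Lysosomes were stained with LysoTracker Deep Red and mitochondria with MitoTracker Deep Red. Confocal imaging detected Dau at 550–600 nm.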
# U-87 MG [10] = test: Potency index, ratio of compound IC50 to Daunomycin IC50 for human U87 cells preincubated for 24 hrs under serum free condition followed by compound washout and further incubation for 48 hrs in presence of serum by MTT assay; assay type: functional, U-87MG ATCC
# MCF7 [11] = test: Potency index, ratio of compound IC50 to Daunomycin IC50 for human MCF7 cells preincubated for 24 hrs under serum free condition followed by compound washout and further incubation for 48 hrs in presence of serum by MTT assay; assay type: functional
# MDA-MB-231 = test: Potency index, ratio of compound IC50 to Daunomycin IC50 for human MDA-MB-231 cells preincubated for 24 hrs under serum free condition followed by compound washout and further incubation for 48 hrs in presence of serum by MTT assay; assay type: functional
# 4T1 = test: Potency index, ratio of compound IC50 to Daunomycin IC50 for mouse 4T1 cells preincubated for 24 hrs under serum free condition followed by compound washout and further incubation for 48 hrs in presence of serum by MTT assay; assay type: functional
# CT26.WT = test: Potency index, ratio of compound IC50 to Daunomycin IC50 for mouse CT26.WT cells preincubated for 24 hrs under serum free condition followed by compound washout and further incubation for 48 hrs in presence of serum by MTT assay; assay type: functional
# A549 [12] = test: Potency index, ratio of compound IC50 to Daunomycin IC50 for human A549 cells preincubated for 24 hrs under serum free condition followed by compound washout and further incubation for 48 hrs in presence of serum by MTT assay; assay type: functional
# NCI-H1975 [13] = test: Potency index, ratio of compound IC50 to Daunomycin IC50 for human NCI-H1975 cells preincubated for 24 hrs under serum free condition followed by compound washout and further incubation for 48 hrs in presence of serum by MTT assay; assay type: functional
# A2058 = test: Potency index, ratio of compound IC50 to Daunomycin IC50 for human A2058 cells preincubated for 24 hrs under serum free condition followed by compound washout and further incubation for 48 hrs in presence of serum by MTT assay; assay type: functional
# [14] = Potency index, ratio of compound IC50 to Daunomycin IC50 for human M24 cells preincubated for 24 hrs under serum free condition followed by compound washout and further incubation for 48 hrs in presence of serum by MTT assay; assay type: functional
# B16 [15] = test: Potency index, ratio of compound IC50 to Daunomycin IC50 for mouse B16 cells preincubated for 24 hrs under serum free condition followed by compound washout and further incubation for 48 hrs in presence of serum by MTT assay; assay type: functional
# [16] = Potency index, ratio of compound IC50 to Daunomycin IC50 for human PE/CA-PJ15 cells preincubated for 24 hrs under serum free condition followed by compound washout and further incubation for 48 hrs in presence of serum by MTT assay; assay type: functional
# DU-145 [17] = test: Potency index, ratio of compound IC50 to Daunomycin IC50 for human DU145 cells preincubated for 24 hrs under serum free condition followed by compound washout and further incubation for 48 hrs in presence of serum by MTT assay; assay type: functional
# PC-3 [18] = test: Potency index, ratio of compound IC50 to Daunomycin IC50 for human PC3 cells preincubated for 24 hrs under serum free condition followed by compound washout and further incubation for 48 hrs in presence of serum by MTT assay; assay type: functional
# [19] = Solubility of compound; assay type: physicochemical
# [20] = Drug uptake in human HT-29 cells cytoplasm at 50 uM after 90 mins by fluorescence based confocal microscopic analysis; assay type: ADME, subcellular; conditions: ht-29, 1.5 h
# Method in brief: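 HT-29 cells were incubated with 50 µM compound in RPMI for 90 min. Imaging was by confocal microscopy, with Dau detected at 550–600 nm emission.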
smiles,measurement,setting,value
COc1cccc2c1C(=O)c1c(O)c3c(c(O)c1C2=O)C[C@@](O)(/C(C)=N/OCC(=O)N[C@@H](CC(C)C)C(=O)N[C@@H](CCCNC(=N)N)C(=O)N[C@@H](CCCNC(=N)N)C(=O)N[C@@H](Cc1ccc(O)cc1)C(=O)N[C@H](C(=O)N[C@@H](Cc1cnc[nH]1)C(=O)N[C@@H](CC(C)C)C(=O)N[C@@H](Cc1ccccc1)C(=O)N[C@@H](Cc1ccc(O)cc1)C(=O)N[C@@H](C)C(=O)N[C@H](C(N)=O)[C@@H](C)O)C(C)C)C[C@@H]3O[C@H]1C[C@H](N)[C@H](O)[C@H](C)O1 (X1-LRRYVHLFYAT-NH2),Drug metabolism,[1],Metabolite_Detected
same,IC50,U-87 MG [2],6.6 µM
same,IC50,MCF7 [3],11.1 µM
same,IC50,WiDr,15.1 µM
same,IC50,A549 [4],5.9 µM
same,IC50,NCI-H1650,2.9 µM
same,IC50,NCI-H1975 [5],3.7 µM
same,IC50,B16 [6],3 µM
same,IC50,OVCAR-3,11.3 µM
same,IC50,PANC-1,26.9 µM
same,IC50,DU-145 [7],3.5 µM
same,IC50,PC-3 [8],5.9 µM
same,IC50,MRC5,52.1 µM
same,Drug uptake,[9],Not Active
same,Ratio IC50,U-87 MG [10],236.9
same,Ratio IC50,MCF7 [11],38.8
same,Ratio IC50,MDA-MB-231,86.6
same,Ratio IC50,4T1,284.6
same,Ratio IC50,CT26.WT,66
same,Ratio IC50,A549 [12],86.1
same,Ratio IC50,NCI-H1975 [13],279.9
same,Ratio IC50,A2058,104.5
same,Ratio IC50,[14],61.7
same,Ratio IC50,B16 [15],335.4
same,Ratio IC50,[16],277.3
same,Ratio IC50,DU-145 [17],142.3
same,Ratio IC50,PC-3 [18],226.7
same,solubility,[19],Soluble
same,Drug uptake,[20],Active
